Converted amounts (≈) assume the structure as drawn.
How the values were obtained:
Candida albicans = test: Antifungal activity against Candida albicans CAF-2 after 24 hrs by broth microdilution method; assay type: functional; conditions: CAF-2, 24 h
In short: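 Broth microdilution per CLSI M27-A3: 1000 cells per well in RPMI, two-fold compound dilutions from 0.1 to 50 μg/ml, final volume 100 μL RPMI. MIC-50 is the lowest concentration that inhibits growth to half the OD of the untreated control.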

Cryptococcus neoformans [1] = test: Antifungal activity against Cryptococcus neoformans JEC-21 after 72 hrs by broth microdilution method; assay type: functional; conditions: JEC-21, 72 h
In short: (§1)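 Broth microdilution per CLSI M27-A3 and M38-A2. 1000 cells per well in RPMI (final 100 µL) with two-fold compound dilutions from 0.1 to 50 µg/ml. MIC-50 is the lowest concentration that cuts growth to half the OD of the untreated control. Candida species are clinical strains. A. fumigatus strain is AF-294.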

[2] = tested on: Meyerozyma guilliermondii; test: Antifungal activity against Candida guilliermondii after 24 hrs by broth microdilution method; assay type: functional; in short: as §1
[3] = Cytotoxicity against human HepG2 cells after 24 hrs by neutral red cell viability assay; assay type: cell-based
In short: (§2)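 Neutral red viability assay on HepG2 human hepatoma cells at defined compound concentrations, exposure 24, 48 or 72 h. CC-50 was calculated from the viability data.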

[4] = Ratio of CC50 for human HepG2 cells to MIC50 for antifungal activity; assay type: functional
Huh-7 = test: Cytotoxicity against human HuH7 cells by MTT assay; assay type: cell-based
Aspergillus fumigatus = test: Antifungal activity against Aspergillus fumigatus AF-294 after 48 hrs by broth microdilution method; conditions: AF-294, 48 h
Candida parapsilosis = test: Antifungal activity against Candida parapsilosis after 24 hrs by broth microdilution method; assay type: functional; conditions: Lodderomyces parapsilosis; in short: as §1
Nakaseomyces glabratus = test: Antifungal activity against Candida glabrata after 24 hrs by broth microdilution method; assay type: functional; in short: as §1
[5] = Cytotoxicity against human HepG2 cells after 72 hrs by neutral red cell viability assay; assay type: cell-based; in short: as §2
Clavispora lusitaniae = test: Antifungal activity against Candida lusitaniae after 24 hrs by broth microdilution method; assay type: functional; in short: as §1
[6] = Antifungal activity against Candida apicola after 24 hrs by broth microdilution method; assay type: functional; in short: as §1
[7] = Cytotoxicity against human HepG2 cells after 48 hrs by neutral red cell viability assay; assay type: cell-based; in short: as §2
HepG2 = test: Cytotoxicity against human HepG2 cells by MTT assay; assay type: cell-based
In short: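 MTT viability assay at defined compound concentrations in human hepatoma cell lines HepG2 and Huh7.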

Candida tropicalis = test: Antifungal activity against Candida tropicalis after 24 hrs by broth microdilution method; assay type: functional; in short: as §1
Cryptococcus neoformans [8] = test: Antifungal activity against Cryptococcus neoformans H-99 after 72 hrs by broth microdilution method; assay type: functional; conditions: H-99, 72 h; in short: as §1

COc1cccc(CNC(=O)Cn2sc3ccccc3c2=O)c1 gave an MIC50 (Candida albicans) of 3.2 µg/mL (≈ 9.74 µM).

In the case of CCN(CC)C(=O)Cn1sc2ccccc2c1=O, the MIC50 (Candida albicans) is reported as > 50 µg/mL.

In the case of CN(C(=O)Cn1sc2ccccc2c1=O)c1ccccc1, the MIC50 (Candida albicans) is reported as > 50 µg/mL.

For O=C(Cn1sc2ccccc2c1=O)NCCN1CCOCC1, the MIC50 (Candida albicans) was > 50 µg/mL.

Work on COc1ccc(CNC(=O)Cn2sc3ccccc3c2=O)cc1 yielded an MIC50 (Candida albicans) of 3.2 µg/mL (≈ 9.74 µM).

In the case of O=C(Cn1sc2ccccc2c1=O)Nc1ccccc1, the MIC50 (Candida albicans) is reported as 6.4 µg/mL (≈ 22.5 µM).

With C[C@H](NC(=O)Cn1sc2ccccc2c1=O)c1ccccc1 the MIC50 (Candida albicans) was 6.4 µg/mL (≈ 20.5 µM).

Molecule CN(Cc1ccccc1)C(=O)Cn1sc2ccccc2c1=O has an MIC50 (Candida albicans) of 1.6 µg/mL (≈ 5.12 µM), an MIC50 (Cryptococcus neoformans [1]) of 1.6 µg/mL (≈ 5.12 µM) and an MIC50 [2] of 1.6 µg/mL (≈ 5.12 µM). The CC50 at 24 h [3] was 62.2 µg/mL (≈ 199 µM), the Ratio [4] was 15 and the Activity (Huh-7) was “Toxic”. The MIC50 (Aspergillus fumigatus) was 12.5 µg/mL (≈ 40 µM), the MIC50 (Candida parapsilosis) was 1.6 µg/mL (≈ 5.12 µM) and the MIC50 (Nakaseomyces glabratus) was 1.6 µg/mL (≈ 5.12 µM). It also gave a CC50 at 72 h [5] of 23.2 µg/mL (≈ 74.3 µM), an MIC50 (Clavispora lusitaniae) of 1.6 µg/mL (≈ 5.12 µM) and an MIC50 [6] of 1.6 µg/mL (≈ 5.12 µM). For the same molecule, the CC50 at 48 h [7] was 25.7 µg/mL (≈ 82.3 µM), the Activity (HepG2) was “Toxic” and the MIC50 (Candida tropicalis) was 1.6 µg/mL (≈ 5.12 µM). The MIC50 (Cryptococcus neoformans [8]) was 1.6 µg/mL (≈ 5.12 µM).

With O=C(Cn1sc2ccccc2c1=O)NC12CC3CC(CC(C3)C1)C2 the MIC50 (Candida albicans) was 3.2 µg/mL (≈ 9.34 µM).

With CC(C(=O)NCc1ccccc1)n1sc2ccccc2c1=O (racemic) the MIC50 (Candida albicans) was > 50 µg/mL.

For O=C(Cn1sc2ccccc2c1=O)Nc1nccs1, the MIC50 (Candida albicans) was > 50 µg/mL.

For O=C(Cn1sc2ccccc2c1=O)NCc1ccc(F)cc1, the MIC50 (Candida albicans) was 1.6 µg/mL (≈ 5.06 µM).

C[C@@H](NC(=O)Cn1sc2ccccc2c1=O)c1ccccc1 gave an MIC50 (Candida albicans) of 6.4 µg/mL (≈ 20.5 µM).

With COC(=O)c1ccccc1NC(=O)Cn1sc2ccccc2c1=O the MIC50 (Candida albicans) was 6.4 µg/mL (≈ 18.7 µM).

In the case of OC(Cn1cncn1)(Cn1cncn1)c1ccc(F)cc1F [FLUCONAZOLE], the MIC50 (Candida albicans) is reported as 0.2 µg/mL (≈ 0.653 µM), the MIC50 (Cryptococcus neoformans [1]) is reported as > 64 µg/mL and the MIC50 [2] is reported as 6.4 µg/mL (≈ 20.9 µM). It also gave an MIC50 (Aspergillus fumigatus) of 16 µg/mL (≈ 52.2 µM), an MIC50 (Candida parapsilosis) of 0.4 µg/mL (≈ 1.31 µM) and an MIC50 (Nakaseomyces glabratus) of 3.2 µg/mL (≈ 10.4 µM). For the same molecule, the MIC50 (Clavispora lusitaniae) was 3.2 µg/mL (≈ 10.4 µM), the MIC50 [6] was 0.2 µg/mL (≈ 0.653 µM) and the MIC50 (Candida tropicalis) was 16 µg/mL (≈ 52.2 µM). For the same molecule, the MIC50 (Cryptococcus neoformans [8]) was > 64 µg/mL.

For O=C(Cn1sc2ccccc2c1=O)NCCc1ccccc1, the MIC50 (Candida albicans) was > 50 µg/mL.

In the case of CC(C(=O)N(C)Cc1ccccc1)n1sc2ccccc2c1=O (racemic), the MIC50 (Candida albicans) is reported as 25 µg/mL (≈ 76.6 µM).

COC(=O)c1cccc(NC(=O)Cn2sc3ccccc3c2=O)c1 gave an MIC50 (Candida albicans) of 12.5 µg/mL (≈ 36.5 µM).

O=C(Cn1sc2ccccc2c1=O)NCc1ccccc1 gave an MIC50 (Candida albicans) of 3.2 µg/mL (≈ 10.7 µM).

CCN(Cc1ccccc1)C(=O)Cn1sc2ccccc2c1=O showed an MIC50 (Candida albicans) of 6.4 µg/mL (≈ 19.6 µM).

Reference: ChEMBL document CHEMBL1828604, “Antifungal activity of a series of 1,2-benzisothiazol-3(2H)-one derivatives” (Bioorg Med Chem, 2011)
